≈ marks a conversion by molar mass, not a printed value.
Assays:
BSC-1 = test: The compound was tested for its antiviral activity against HSV-1 (KOS) virus in BS-C-1A cell line; assay type: functional, Cercopithecidae; conditions: Chlorocebus aethiops
Procedure, shortened: (§1)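 Virus-induced cytopathogenicity in cell culture, scored microscopically. The value is the minimum concentration that cuts viral cytopathogenicity by 50%. Normal cell morphology was also checked microscopically at up to 400 μg/mL.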

E6SM [1] = test: The compound was tested for its antiviral activity against HSV-1 (KOS) virus in E6SM cell line; assay type: functional; conditions: Homo sapiens; procedure, shortened: as §1
E6SM [2] = test: The concentration required to reduce the cytopathogenicity of HSV-1 (KOS) in E6SM cell culture by 50% in presence of 100 ug/mL dThd; assay type: functional; conditions: Homo sapiens
Procedure, shortened: (§2)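 E6SM cells infected with HSV-1 (KOS), with dThd added to the culture medium at the stated concentration. The value is the minimum concentration that reduces viral cytopathogenicity by 50%.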

E6SM [3] = test: The concentration required to reduce the cytopathogenicity of HSV-1 (KOS) in E6SM cell culture by 50% in presence of 100 ug/mL concentrations of 6-aminothymine; assay type: functional; conditions: Homo sapiens
Procedure, shortened: (§3)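 E6SM cells infected with HSV-1 (KOS), with 6-aminothymine or benzylacyclouridine added to the medium at the stated concentration. The value is the minimum concentration that reduces viral cytopathogenicity by 50%.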

E6SM [4] = test: The compound was tested for its antiviral activity against HSV-1 (F) virus in E6SM cell culture; assay type: functional; conditions: Homo sapiens; procedure, shortened: as §1
E6SM [5] = test: The concentration required to reduce the cytopathogenicity of HSV-1 (KOS) in E6SM cell culture by 50% in presence of 50 ug/mL concentrations of benzylacyclouridine; assay type: functional; conditions: Homo sapiens
Procedure, shortened: (§4)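 E6SM cultures were infected with HSV-1 strain KOS. 6-Aminothymine or benzylacyclouridine was present in the medium together with the test compound. The value is the minimum concentration giving 50% reduction of viral cytopathogenicity, scored by the earlier-described cytopathogenicity inhibition procedure.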

E6SM [6] = test: The compound was tested for its antiviral activity against HSV-1 (KOS) virus in E6SM cell culture; assay type: functional; conditions: Homo sapiens; procedure, shortened: as §1
E6SM [7] = test: The compound was tested for its antiviral activity against HSV-1 (McIntyre) virus in E6SM cell culture; assay type: functional; conditions: Homo sapiens; procedure, shortened: as §1
E6SM [8] = test: The compound was tested for its antiviral activity against HSV-2 (196) virus in E6SM cell culture; assay type: functional; conditions: Homo sapiens; procedure, shortened: as §1
E6SM [9] = test: The compound was tested for its antiviral activity against HSV-2 (Lyons) virus in E6SM cell culture; assay type: functional; conditions: Homo sapiens; procedure, shortened: as §1
E6SM [10] = test: The compound was tested for its antiviral activity against TK-HSV-1 (B2006) virus in E6SM cell culture; assay type: functional; conditions: Homo sapiens; procedure, shortened: as §1
E6SM [11] = test: The compound was tested for its antiviral activity against vaccinia virus in E6SM cell culture; assay type: functional; conditions: Homo sapiens; procedure, shortened: as §1
E6SM [12] = test: The compound was tested for its antiviral activity against vesicular stomatitis virus in E6SM cell culture; assay type: functional; conditions: Homo sapiens; procedure, shortened: as §1
E6SM [13] = test: The concentration required to reduce the cytopathogenicity of HSV-1 (KOS) in E6SM cell culture by 50% in absence of dThd; assay type: functional; conditions: Homo sapiens; procedure, shortened: as §2
E6SM [14] = test: The concentration required to reduce the cytopathogenicity of HSV-1 (KOS) in E6SM cell culture by 50% in presence of 1 ug/mL dThd; assay type: functional; conditions: Homo sapiens; procedure, shortened: as §2
E6SM [15] = test: The concentration required to reduce the cytopathogenicity of HSV-1 (KOS) in E6SM cell culture by 50% in presence of 10 ug/mL dThd; assay type: functional; conditions: Homo sapiens; procedure, shortened: as §2
E6SM [16] = test: The concentration required to reduce the cytopathogenicity of HSV-1 (KOS) in E6SM cell culture by 50% in presence of 10 ug/mL concentrations of benzylacyclouridine; assay type: functional; conditions: Homo sapiens; procedure, shortened: as §3
E6SM [17] = test: The concentration required to reduce the cytopathogenicity of HSV-1 (KOS) in E6SM cell culture by 50% in presence of 20 ug/m concentrations of 6-aminothymine; assay type: functional; conditions: Homo sapiens; procedure, shortened: as §3
E6SM [18] = test: The concentration required to reduce the cytopathogenicity of HSV-1 (KOS) in E6SM cell culture by 50% in presence of 3 ug/mL dThd; assay type: functional; conditions: Homo sapiens; procedure, shortened: as §2
E6SM [19] = test: The concentration required to reduce the cytopathogenicity of HSV-1 (KOS) in E6SM cell culture by 50% in presence of 30 ug/mL dThd; assay type: functional; conditions: Homo sapiens
Procedure, shortened: (§5)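 Thymidine (dThd) was added to the E6SM culture medium alongside the test compound, and cells were infected with HSV-1 strain KOS. The endpoint is the minimum inhibitory concentration that reduces viral cytopathogenicity by 50%. The cytopathogenicity inhibition procedure follows the earlier-described method.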

E6SM [20] = test: The concentration required to reduce the cytopathogenicity of HSV-1 (KOS) in E6SM cell culture by 50% in presence of 300 ug/mL dThd; assay type: functional; conditions: Homo sapiens; procedure, shortened: as §5
E6SM [21] = test: The concentration required to reduce the cytopathogenicity of HSV-1 (KOS) in E6SM cell culture by 50% in presence of 4 ug/m concentrations of 6-aminothymine; assay type: functional; conditions: Homo sapiens; procedure, shortened: as §4
E6SM [22] = test: The concentration required to reduce the cytopathogenicity of HSV-1 (KOS) in E6SM cell culture by 50% in presence of absence of concentrations of 6-aminothymine; assay type: functional; conditions: Homo sapiens
E1 SM = test: The compound was tested for its antiviral activity against HSV-1 (KOS) virus in E1SM cell line; assay type: functional, Homo sapiens; procedure, shortened: as §1
E6SM [23] = test: The concentration required to reduce the cytopathogenicity of HSV-1 (KOS) in E6SM cell culture by 50% in presence of absence of concentrations of benzylacyclouridine; assay type: functional; conditions: Homo sapiens
HeLa [24] = test: The concentration required to reduce the cytopathogenicity of HSV-1 (KOS) in HeLa cell culture by 50% in presence of 4 ug/m concentrations of 6-aminothymine; assay type: functional; conditions: Homo sapiens
HeLa [25] = test: The concentration required to reduce the cytopathogenicity of HSV-1 (KOS) in HeLa cell culture by 50% in presence of absence concentrations of 6-aminothymine; assay type: functional; conditions: Homo sapiens
HeLa [26] = test: The concentration required to reduce the cytopathogenicity of HSV-1 (KOS) in HeLa cell culture by 50% in presence of 100 ug/m concentrations of 6-aminothymine; assay type: functional; conditions: Homo sapiens
HeLa [27] = test: The concentration required to reduce the cytopathogenicity of HSV-1 (KOS) in HeLa cell culture by 50% in presence of 20 ug/m concentrations of 6-aminothymine; assay type: functional; conditions: Homo sapiens
HEp-2 = test: The compound was tested for its antiviral activity against HSV-1 (KOS) virus in HEp-2M cell line; assay type: functional; conditions: Homo sapiens; procedure, shortened: as §1
HSF (VGS) = test: The compound was tested for its antiviral activity against HSV-1 (KOS) virus in HSF (VGS) cell line; assay type: functional; conditions: Homo sapiens; procedure, shortened: as §1
M21 = test: The compound was tested for its antiviral activity against HSV-1 (KOS) virus in M-21 (GM137) cell line,; assay type: functional; conditions: Homo sapiens; procedure, shortened: as §1
Mo = test: The compound was tested for its antiviral activity against HSV-1 (KOS) virus in MO cell line; assay type: functional; conditions: Homo sapiens; procedure, shortened: as §1
PRK = test: The compound was tested for its antiviral activity against HSV-1 (KOS) virus in PRK cell line; assay type: functional; conditions: Oryctolagus cuniculus
Procedure, shortened: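 Primary rabbit kidney cells infected with HSV-1 (KOS). The value is the minimum concentration that cuts viral cytopathogenicity by 50%. Cytotoxicity was judged as microscopically detectable alteration of cell morphology at up to 400 μg/mL.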

[28] = The concentration required to reduce the cytopathogenicity of HSV-1 (KOS) in PRK cell culture absence concentrations of 6-aminothymine; assay type: functional; conditions: Oryctolagus cuniculus
[29] = The concentration required to reduce the cytopathogenicity of HSV-1 (KOS) in PRK cell culture by 50% in presence of 100 ug/mL concentrations of 6-aminothymine; assay type: functional; conditions: Oryctolagus cuniculus
Procedure, shortened: (§6)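 The cells were primary rabbit kidney (PRK) cultures infected with HSV-1 strain KOS, with 6-aminothymine co-present in the medium. The value is the minimum inhibitory concentration that reduces viral cytopathogenicity by 50%, using the previously described cytopathogenicity inhibition method.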

[30] = The concentration required to reduce the cytopathogenicity of HSV-1 (KOS) in PRK cell culture by 50% in presence of 20 ug/mL concentrations of 6-aminothymine; assay type: functional; conditions: Oryctolagus cuniculus; procedure, shortened: as §6
[31] = The concentration required to reduce the cytopathogenicity of HSV-1 (KOS) in PRK cell culture by 50% in presence of 40 ug/mL concentrations of 6-aminothymine; assay type: functional; conditions: Oryctolagus cuniculus; procedure, shortened: as §6
T-21 (LR) = test: The compound was tested for its antiviral activity against HSV-1 (KOS) virus in T-21 (LR) cell line; assay type: functional; conditions: Homo sapiens; procedure, shortened: as §1
Vero = test: The compound was tested for its antiviral activity against HSV-1 (KOS) virus in vero cell line; assay type: functional; conditions: Chlorocebus sabaeus; procedure, shortened: as §1
HeLa [32] = test: The compound was tested for its antiviral activity against HSV-1 (KOS) virus in HeLa cell line; assay type: functional; conditions: Homo sapiens; procedure, shortened: as §1
E6SM [33] = test: The compound was tested for its antiviral activity against HSV-2 (G) virus in E6SM cell culture; assay type: functional; conditions: Homo sapiens; procedure, shortened: as §1
BALB/3T3 = test: The compound was tested for its antiviral activity against HSV-1 (KOS) virus in BALB/3T3 cell line; conditions: Mus musculus

O=c1[nH]c(=O)n([C@@H]2O[C@H](CO)[C@@H](O)[C@H]2O)cc1/C=C/Br
MIC50 (BSC-1): > 400 µg/mL
MIC50 (E6SM [1]): 4 µg/mL (≈ 11.5 µM)
MIC50 (E6SM [2]): > 400 µg/mL
MIC50 (E6SM [3]): 4 µg/mL
MIC50 (E6SM [4]): 7 µg/mL (≈ 20 µM)
MIC50 (E6SM [5]): 10 µg/mL
MIC50 (E6SM [6]): 4 µg/mL (≈ 11.5 µM)
MIC50 (E6SM [7]): 2 µg/mL (≈ 5.73 µM)
MIC50 (E6SM [8]): > 400 µg/mL
MIC50 (E6SM [9]): > 400 µg/mL
MIC50 (E6SM [10]): > 200 µg/mL
MIC50 (E6SM [11]): > 400 µg/mL
MIC50 (E6SM [12]): > 400 µg/mL
MIC50 (E6SM [13]): 7 µg/mL (≈ 20 µM)
MIC50 (E6SM [14]): 7 µg/mL
MIC50 (E6SM [15]): 70 µg/mL
MIC50 (E6SM [16]): 4 µg/mL
MIC50 (E6SM [17]): 3 µg/mL
MIC50 (E6SM [18]): 4 µg/mL
MIC50 (E6SM [19]): > 400 µg/mL
MIC50 (E6SM [20]): > 400 µg/mL
MIC50 (E6SM [21]): 3 µg/mL
MIC50 (E6SM [22]): 4 µg/mL
MIC50 (E1 SM): 1 µg/mL (≈ 2.86 µM)
MIC50 (E6SM [23]): 4 µg/mL
MIC50 (HeLa [24]): 0.4 µg/mL
MIC50 (HeLa [25]): 0.2 µg/mL
MIC50 (HeLa [26]): 1 µg/mL
MIC50 (HeLa [27]): 0.4 µg/mL
MIC50 (HEp-2): 150 µg/mL (≈ 430 µM)
MIC50 (HSF (VGS)): 1 µg/mL (≈ 2.86 µM)
MIC50 (M21): 4 µg/mL (≈ 11.5 µM)
MIC50 (Mo): > 400 µg/mL
MIC50 (PRK): 7 µg/mL (≈ 20 µM)
MIC50 [28]: 10 µg/mL (≈ 28.6 µM)
MIC50 [29]: 10 µg/mL
MIC50 [30]: 10 µg/mL
MIC50 [31]: 10 µg/mL
MIC50 (T-21 (LR)): 10 µg/mL (≈ 28.6 µM)
MIC50 (Vero): > 400 µg/mL
MIC50 (HeLa [32]): 0.4 µg/mL (≈ 1.15 µM)
MIC50 (E6SM [33]): > 400 µg/mL
MIC50 (BALB/3T3): > 400 µg/mL

Source: ChEMBL document CHEMBL1123468, “Synthesis and antiviral activity of (E)-5-(2-bromovinyl)uracil and (E)-5-(2-bromovinyl)uridine” (1986)
